These results are taken from ChEMBL document CHEMBL1158120, “Cytotoxic oxygenated triterpenoid saponins from Symplocos chinensis” (J Nat Prod, 2006).

What all share (format): functional, cell-based
In one experiment the test system is A549. In words: Cytotoxicity against human A549 cells by MTT assay. An outline of the steps: (§1)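 MTT read-out of tumour-cell viability. IC50 values in µM are reported as means of three independent experiments.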
A general note: Tetrazolium dyes change colour on reduction, which living cells bring about.

Another experiment concerns HCT-8. In words: Cytotoxicity against human HCT8 cells by MTT assay. In short, it runs like this: as §1
Another experiment relates to A2780. In words: Cytotoxicity against human A2780 cells by MTT assay. In short, it runs like this:
as §1

The test system of a further experiment is BGC-823. In words: Cytotoxicity against human BGC-823 cells by MTT assay. In short, it runs like this: as §1
The subject of another experiment is Bel-7402. In words: Cytotoxicity against human Bel-7402 cells by MTT assay. An outline of the steps:
as §1

Broadly, the IC50 is the midpoint of a concentration-inhibition curve. With `CC(C)=CCC/C(C)=C\C(=O)O[C@H]1[C@H](OC(=O)C(C)C)[C@]2(CO)[C@H](O)[C@H](O)[C@]3(C)C(=CC[C@@H]4[C@@]5(C)CC[C@H](O)C(C)(C)[C@@H]5CC[C@]43C)[C@@H]2CC1(C)C`, the concentration for half-maximal inhibition (IC50) in the experiment with A549, in the experiment with HCT-8, in the experiment with A2780, in the experiment on BGC-823 and with Bel-7402 was > 10000 nM in each case.

With `CC(C)=CCC/C(C)=C\C(=O)O[C@H]1CC(C)(C)C[C@H]2C3=CC[C@@H]4[C@@]5(C)CC[C@H](O)C(C)(C)[C@@H]5CC[C@@]4(C)[C@]3(C)[C@@H](O)[C@@H](O)[C@@]12CO`, the IC50 in the experiment with A549, in the experiment with HCT-8, with A2780, in the experiment with BGC-823 and with Bel-7402 was > 10000 nM in each case.

With `CCC(C)C(=O)O[C@H]1[C@H](OC(=O)/C=C(\C)CCC=C(C)C)C(C)(C)C[C@H]2C3=CC[C@@H]4[C@@]5(C)CC[C@H](O[C@@H]6O[C@H](C(=O)O)[C@@H](O)[C@H](O)[C@H]6O[C@@H]6O[C@H](CO)[C@@H](O)[C@H](O)[C@H]6O)C(C)(C)[C@@H]5CC[C@@]4(C)[C@]3(C)[C@@H](O)[C@@H](O)[C@]21CO` (some centres undefined), the IC50 with A549 was > 10000 nM; with HCT-8, > 10000 nM; with A2780, 1900 nM; in the experiment with BGC-823 it was > 10000 nM; in the experiment with Bel-7402, > 10000 nM.

As for `CC1(C)C[C@H](O)[C@]2(CO)[C@H](O)[C@H](O)[C@]3(C)C(=CC[C@@H]4[C@@]5(C)CC[C@H](O)C(C)(C)[C@@H]5CC[C@]43C)[C@@H]2C1`, the IC50 in the experiment with A549, in the experiment with HCT-8, with A2780, in the experiment with BGC-823 and in the experiment on Bel-7402 was > 10000 nM in each case.

For `COc1cccc2c1C(=O)c1c(O)c3c(c(O)c1C2=O)C[C@@](O)(C(=O)CO)C[C@@H]3O[C@H]1C[C@H](N)[C@H](O)[C@H](C)O1` [DOXORUBICIN], the IC50 came out at 800 nM in the experiment on HCT-8, 100 nM in the experiment on A2780, 1000 nM in the experiment on BGC-823 and 1000 nM in the experiment on Bel-7402.

As to `CC1(C)C[C@H]2C3=CC[C@@H]4[C@@]5(C)CC[C@H](O)C(C)(C)[C@@H]5CC[C@@]4(C)[C@]3(C)[C@@H](O)[C@@H](O)[C@@]2(CO)[C@@H](O)[C@@H]1O` [R1-barrigenol], the concentration for half-maximal inhibition (IC50) in the experiment with A549, with HCT-8, with A2780, with BGC-823 and in the experiment on Bel-7402 was > 10000 nM in each case.

Turning to `CCCCOC(=O)[C@H]1O[C@@H](O[C@H]2CC[C@]3(C)[C@H]4CC=C5[C@@H]6CC(C)(C)[C@@H](OC(=O)/C=C(/C)CCC=C(C)C)[C@H](OC(=O)C(C)CC)[C@]6(CO)[C@H](O)[C@H](O)[C@@]5(C)[C@]4(C)CC[C@H]3C2(C)C)[C@H](O[C@@H]2O[C@H](CO)[C@@H](O)[C@H](O)[C@H]2O)[C@@H](O)[C@@H]1O[C@@H]1O[C@@H](CO)[C@H](O)[C@H]1O` (some centres undefined) [SYMPLOCOSOSIDE C], the IC50 was > 10000 nM in the experiment with A549; 2900 nM with HCT-8; 1300 nM with A2780; 4300 nM with BGC-823; 1500 nM in the experiment with Bel-7402.

Regarding `CCCCOC(=O)[C@H]1O[C@@H](O[C@H]2CC[C@]3(C)[C@H]4CC=C5[C@@H]6CC(C)(C)[C@@H](OC(=O)/C=C(\C)CCC=C(C)C)[C@H](OC(=O)C(C)CC)[C@]6(CO)[C@H](O)[C@H](O)[C@@]5(C)[C@]4(C)CC[C@H]3C2(C)C)[C@H](O[C@@H]2O[C@H](CO)[C@@H](O)[C@H](O)[C@H]2O)[C@@H](O)[C@@H]1O[C@@H]1O[C@@H](CO)[C@H](O)[C@H]1O` (some centres undefined) [SYMPLOCOSOSIDE D], the 50% inhibitory concentration (IC50) is > 10000 nM with A549; > 10000 nM in the experiment on HCT-8; 1740 nM in the experiment with A2780; > 10000 nM in the experiment with BGC-823; 1890 nM in the experiment with Bel-7402.

Regarding `CCCCOC(=O)[C@H]1O[C@@H](O[C@H]2CC[C@]3(C)[C@H]4CC=C5[C@@H]6CC(C)(C)[C@@H](OC(=O)/C=C/c7ccccc7)[C@H](OC(=O)C(C)CC)[C@]6(CO)[C@H](O)[C@H](O)[C@@]5(C)[C@]4(C)CC[C@H]3C2(C)C)[C@H](O[C@@H]2O[C@H](CO)[C@@H](O)[C@H](O)[C@H]2O)[C@@H](O)[C@@H]1O[C@@H]1O[C@@H](CO)[C@H](O)[C@H]1O` (some centres undefined) [SYMPLOCOSOSIDE E], the 50% inhibitory concentration (IC50) with A549 was > 10000 nM; with HCT-8, > 10000 nM; in the experiment with A2780 it was 1700 nM; with BGC-823 it was > 10000 nM; with Bel-7402 it was 1700 nM.

Take `CCCCOC(=O)[C@H]1O[C@@H](O[C@H]2CC[C@]3(C)[C@H]4CC=C5[C@@H]6CC(C)(C)C[C@H](OC(=O)/C=C(/C)CCC=C(C)C)[C@]6(CO)[C@H](O)[C@H](O)[C@@]5(C)[C@]4(C)CC[C@H]3C2(C)C)[C@H](O[C@@H]2O[C@H](CO)[C@@H](O)[C@H](O)[C@H]2O)[C@@H](O)[C@@H]1O[C@@H]1O[C@@H](CO)[C@H](O)[C@H]1O` [SYMPLOCOSOSIDE F]: the IC50 with A549 was > 10000 nM; in the experiment with HCT-8, 4000 nM; in the experiment on A2780, > 10000 nM; with BGC-823, > 10000 nM; in the experiment with Bel-7402, > 10000 nM.

As for `CCC(C)C(=O)O[C@H]1[C@H](OC(=O)/C=C(/C)CCC=C(C)C)C(C)(C)C[C@H]2C3=CC[C@@H]4[C@@]5(C)CC[C@H](O[C@@H]6O[C@H](C(=O)O)[C@@H](O[C@@H]7O[C@@H](CO)[C@H](O)[C@H]7O)[C@H](OC(C)=O)[C@H]6O[C@@H]6O[C@H](CO)[C@@H](O)[C@H](O)[C@H]6O)C(C)(C)[C@@H]5CC[C@@]4(C)[C@]3(C)[C@@H](O)[C@@H](O)[C@]21CO` (some centres undefined) [SYMPLOCOSOSIDE G], the half-maximal inhibitory concentration (IC50) in the experiment on A549 was determined as 2100 nM; with HCT-8, 2000 nM; in the experiment with A2780, 1400 nM; in the experiment on BGC-823, 1900 nM; in the experiment with Bel-7402 it was 1800 nM.

`CCC(C)C(=O)O[C@H]1[C@H](OC(=O)/C=C(\C)CCC=C(C)C)C(C)(C)C[C@H]2C3=CC[C@@H]4[C@@]5(C)CC[C@H](O[C@@H]6O[C@H](C(=O)O)[C@@H](O[C@@H]7O[C@@H](CO)[C@H](O)[C@H]7O)[C@H](OC(C)=O)[C@H]6O[C@@H]6O[C@H](CO)[C@@H](O)[C@H](O)[C@H]6O)C(C)(C)[C@@H]5CC[C@@]4(C)[C@]3(C)[C@@H](O)[C@@H](O)[C@]21CO` (some centres undefined) [SYMPLOCOSOSIDE H]: the IC50 with A549 stood at 2700 nM; in the experiment on HCT-8, 2100 nM; in the experiment on A2780, 1400 nM; with BGC-823, 2500 nM; with Bel-7402 it was 2600 nM.

Turning to `CCC(C)C(=O)O[C@H]1[C@H](OC(=O)/C=C(/C)CCC=C(C)C)C(C)(C)C[C@H]2C3=CC[C@@H]4[C@@]5(C)CC[C@H](O[C@@H]6O[C@H](C(=O)OC)[C@@H](O[C@@H]7O[C@@H](CO)[C@H](O)[C@H]7O)[C@H](OC(C)=O)[C@H]6O[C@@H]6O[C@H](CO)[C@@H](O)[C@H](O)[C@H]6O)C(C)(C)[C@@H]5CC[C@@]4(C)[C@]3(C)[C@@H](O)[C@@H](O)[C@]21CO` (some centres undefined) [SYMPLOCOSOSIDE I], the concentration for half-maximal inhibition (IC50) in the experiment with A549 was > 10000 nM; in the experiment on HCT-8 it was 1700 nM; in the experiment with A2780, 3200 nM; in the experiment with BGC-823 it was > 10000 nM; in the experiment on Bel-7402, 2700 nM.

As for `CC(=O)O[C@@H]1[C@@H](O[C@@H]2O[C@H](CO)[C@@H](O)[C@H](O)[C@H]2O)[C@H](O[C@H]2CC[C@]3(C)[C@H]4CC=C5[C@@H]6CC(C)(C)[C@@H](OC(=O)/C=C(/C)CCC=C(C)C)[C@H](OC(=O)c7ccccc7)[C@]6(CO)[C@H](O)[C@H](O)[C@@]5(C)[C@]4(C)CC[C@H]3C2(C)C)O[C@H](C(=O)O)[C@H]1O[C@@H]1O[C@@H](CO)[C@H](O)[C@H]1O` [SYMPLOCOSOSIDE J], the 50% inhibitory concentration (IC50) with A549 amounted to 3000 nM; in the experiment on HCT-8, 2100 nM; in the experiment with A2780 it was 1400 nM; in the experiment on BGC-823, 1800 nM; in the experiment with Bel-7402, 1700 nM.

As for `COC(=O)[C@H]1O[C@@H](O[C@H]2CC[C@]3(C)[C@H]4CC=C5[C@@H]6CC(C)(C)[C@@H](OC(=O)/C=C(/C)CCC=C(C)C)[C@H](OC(=O)c7ccccc7)[C@]6(CO)[C@H](O)[C@H](O)[C@@]5(C)[C@]4(C)CC[C@H]3C2(C)C)[C@H](O[C@@H]2O[C@H](CO)[C@@H](O)[C@H](O)[C@H]2O)[C@@H](OC(C)=O)[C@@H]1O[C@@H]1O[C@@H](CO)[C@H](O)[C@H]1O` [SYMPLOCOSOSIDE K], the half-maximal inhibitory concentration (IC50) with A549 is 4000 nM; with HCT-8, 2400 nM; in the experiment on A2780, 800 nM; with BGC-823, > 10000 nM; in the experiment on Bel-7402 it was 5100 nM.

On to `CC(=O)O[C@@H]1[C@@H](O[C@@H]2O[C@H](CO)[C@@H](O)[C@H](O)[C@H]2O)[C@H](O[C@H]2CC[C@]3(C)[C@H]4CC=C5[C@@H]6CC(C)(C)[C@@H](OC(=O)/C=C(/C)CCC=C(C)C)[C@H](OC(=O)C(C)C)[C@]6(CO)[C@H](O)[C@H](O)[C@@]5(C)[C@]4(C)CC[C@H]3C2(C)C)O[C@H](C(=O)O)[C@H]1O[C@@H]1O[C@@H](CO)[C@H](O)[C@H]1O` [SYMPLOCOSOSIDE L], for which the IC50 was > 10000 nM in the experiment on A549; 1700 nM in the experiment with HCT-8; 2400 nM in the experiment with A2780; > 10000 nM in the experiment with BGC-823; 2700 nM in the experiment with Bel-7402.

With `CC(=O)O[C@@H]1[C@@H](O[C@@H]2O[C@H](CO)[C@@H](O)[C@H](O)[C@H]2O)[C@H](O[C@H]2CC[C@]3(C)[C@H]4CC=C5[C@@H]6CC(C)(C)[C@@H](OC(=O)/C=C(\C)CCC=C(C)C)[C@H](OC(=O)C(C)C)[C@]6(CO)[C@H](O)[C@H](O)[C@@]5(C)[C@]4(C)CC[C@H]3C2(C)C)O[C@H](C(=O)O)[C@H]1O[C@@H]1O[C@@H](CO)[C@H](O)[C@H]1O` [SYMPLOCOSOSIDE M], the IC50 in the experiment with A549 is > 10000 nM; with HCT-8, 2700 nM; in the experiment on A2780, 2300 nM; in the experiment on BGC-823, > 10000 nM; with Bel-7402, 3800 nM.
